Bioassay records (PubChem BioAssay)
M5 ag – agonists of human muscarinic M5 receptor (CHRM5); P08912; CHO-K1 hM5 cells, Fluo-8 calcium fluorescence; 0% DMSO wells, 100% maximal acetylcholine response; activation, % at 3 µM; 360,000 tested, 0.19% active;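 active means activation above the run's mean over test compounds plus 3 SD, cut at about 23% in these data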;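 further: signal is peak over basal fluorescence ratio across the kinetic read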
Target sequence (P08912 whole entry, looked up): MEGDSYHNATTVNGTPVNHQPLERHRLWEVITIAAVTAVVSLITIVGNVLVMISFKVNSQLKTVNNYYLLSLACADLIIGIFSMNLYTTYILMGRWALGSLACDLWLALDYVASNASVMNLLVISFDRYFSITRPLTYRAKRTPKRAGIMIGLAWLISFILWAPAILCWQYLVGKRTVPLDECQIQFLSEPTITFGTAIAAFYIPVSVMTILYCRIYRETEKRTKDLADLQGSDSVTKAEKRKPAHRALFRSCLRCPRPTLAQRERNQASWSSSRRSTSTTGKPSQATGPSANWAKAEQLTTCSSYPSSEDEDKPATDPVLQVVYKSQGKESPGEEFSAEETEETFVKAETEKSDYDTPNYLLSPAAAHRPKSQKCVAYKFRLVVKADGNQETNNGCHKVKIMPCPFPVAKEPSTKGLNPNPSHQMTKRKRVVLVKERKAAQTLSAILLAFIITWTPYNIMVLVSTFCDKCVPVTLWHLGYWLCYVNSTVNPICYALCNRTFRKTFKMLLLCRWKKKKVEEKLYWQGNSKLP
M5 PAM – potentiates acetylcholine response at human M5 receptor; P08912; CHO-K1 hM5, Fluo-8 calcium, ACh EC20 PAM; 0% = ACh EC20, 100% = ACh EC100; activation, % at 3 µM; 360,000 tested, 0.3% active;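 active means activation above the run cutoff, the mean activation of all test compounds plus 3 SD, cut at about 18% in these data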
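system = human M5 receptor in CHO-K1 cells | reagent = EC20 acetylcholine as agonist stimulus | compound dosing = single-point, 3 µM nominal | incubation = Fluo-8 loading 80 min at 37 °C plus 30 min room temperature | detection = Fluo-8 calcium dye fluorescence, kinetic read | benchmarks = low control EC20 acetylcholine (0%), high control EC100 acetylcholine (100%)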
M5 antag – blocks acetylcholine activation of human M5 receptor | P08912 | CHO-hM5 cells, Fluo-8 calcium fluorescence, ACh EC80 | inhibition, % at 3 µM | 360,000 tested, 0.59% active;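 active means inhibition above a per-plate cutoff, the mean of that plate's test compounds plus 3 SD, cut at about 27% in these data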;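 further: 0% = acetylcholine EC80 with DMSO and 100% = DMSO without agonist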
M4 antag – blocks acetylcholine activation of human M4 receptor. 360,000 tested, 0.73% active. inhibition, % at 3 µM. CHO-hM4 cells, ACh EC80, Fluo-8 calcium fluorescence;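 active means inhibition above its plate's cutoff, the mean inhibition of sample wells plus 3 SD, cut at about 27% in these data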;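 further: 0% = acetylcholine EC80 with DMSO and 100% = DMSO without agonist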
M4 PAM – CHRM4 positive allosteric modulation | CHO-K1 hM4/Gqi5, Fluo-8 calcium fluorescence, ACh EC20; 0% = ACh EC20, 100% = maximal ACh | activation, % at 3 µM | 360,000 tested, 0.4% active | AID 624126;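 active means activation above its plate's cutoff, the mean activation of sample wells plus 3 SD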
M4 ag – agonists of human muscarinic M4 receptor (CHRM4) | activation, % at 3 µM | AID 624127 | 360,000 tested, 0.14% active | CHO-K1 hM4/Gqi5, Fluo-8 calcium fluorescence; vehicle 0%, full acetylcholine response 100% | P08173;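 active means activation above the run mean over all test wells plus 3 SD, cut at about 32% in these data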;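 further: peak over basal fluorescence ratio per well then scaled between controls; 0% = DMSO wells and 100% = acetylcholine at EC100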
Active calls of the source: *. Shown are actives, neighbours in structure and some others; about 1.9% of the full set was active somewhere.

SMILES	M5 ag	M5 PAM	M5 antag	M4 antag	M4 PAM	M4 ag
COc1cccc(Nc2nc(C(N)Cc3ccc(F)cc3)cs2)n1 (stereo not given)	11	4	2	14	6	35*
COC(=O)c1c(NC(=S)NC(=O)c2ccco2)sc2c1CCCC2	1	1	0	-2	33*	0
COc1ccc(OC)c(NC(=O)CSc2nnc3ccc(-c4ccncc4)nn23)c1	-14	2	5	-7	-19	2
Cc1ccccc1S(=O)(=O)NC1OC(=O)C(Cl)=C1Cl (stereo not given)	2	2	-7	-6	1	0
CCOC(=O)/C(=C/C=C1\Sc2cc(OCC)c(OCC)cc2N1CC)C(C)=O	147*	-23	36*	12	-9	18
COC(=O)Cn1c(=O)n(CCc2ccccc2)c(=O)c2c3c(sc21)CCCC3	-8	-16	22	30*	-32	-3
O=C(Nc1ccccc1-c1ccccc1)NC1CC2CCCC(C1)N2Cc1ccc(F)cc1 (stereo not given)	-10	-20	34*	58*	-23	1
CCOC(=O)C1CCCN(C(=O)c2cncc(Br)c2)CC1 (stereo not given)	1	5	-12	2	4	0
COc1cccc(C(=O)N2CCC[C@H]2C(=O)N2CCC[C@H]2C(=O)N(C)Cc2ccccc2)c1	2	3	2	0	1	1
COc1ccccc1/C=C(\NC(=O)c1cccc(C)c1)C(=O)Nc1ccccn1	-2	13	11	27*	27*	8
CCN1C(=O)N/C(=C/c2cc(C)n(Cc3ccccc3)c2C)C1=O	0	0	3	6	5	3
CCCCNC(=S)Nc1ccc(Cl)cc1	4	-9	4	4	-4	7
Cc1nn(CC(=O)NCCCc2ccccc2)c(=O)c2cc3occc3n12	-3	7	-9	-23	15	0
CCN1/C(=C/C(C)=O)Sc2ccc(OC)cc21	-8	13	1	1	6	-1
CCCNC(=O)C1(C)CCCN(CCOc2ccccc2)C1 (stereo not given)	-2	-4	9	3	4	0
O=C1C2C3C=CC(CC3)C2C(=O)N1c1ccccc1 (stereo not given)	-2	1	0	-1	1	1
CCOC(=O)C1CCN(c2cc3c(cc2NC(=O)c2ccccc2OCC)n(C)c(=O)n3C)CC1	-4	-13	34*	11	-3	12
O=C(Nc1ccc(F)cc1)c1cc(S(=O)(=O)Nc2ccc(F)cc2)cs1	3	-23	32*	8	-12	10
CCN1/C(=C/c2ccc3cc(C)ccc3[n+]2CC)Sc2ccccc21	24*	-21	60*	33*	-9	14
CC1(C(=O)NS(=O)(=O)C2CC2)CCCN(C(=O)C2(c3ccc(Cl)cc3)CCCC2)C1 (stereo not given)	-1	2	1	1	-4	0
CCCN1C(=O)/C(=C/c2ccc(OCC(=O)OCC)cc2)NC1=S	7	-8	12	-2	-9	17
CC1CC2C3CCC4=CC(=O)C=CC4(C)C3(F)C(O)CC2(C)C1(O)C(=O)CO (stereo not given)	-1	3	8	9	16	1
CSc1nc(N)n2nccc2n1	0	-10	2	2	9	0
O=C(NCc1cccs1)c1ccc2sc([C@@H]3O[C@H](CO)[C@H](O)[C@H](O)[C@H]3O)nc2c1	1	7	-7	-14	16*	1
Cc1ccc(NC(=O)c2cc(N3C(=O)C=CC3=O)ccc2N2CCOCC2)cc1	2	21*	7	12	-2	2
SMILES	M5 ag	M5 PAM	M5 antag	M4 antag	M4 PAM	M4 ag
CC1(C#CC[N+]2(C)CCCCC2)CCC2C(O1)c1ccccc1OC2(C)C (stereo not given)	76*	-35	88*	79*	-30	84*
Cc1ccc(S(=O)(=O)N2C[C@H]3[C@H]4C(=O)N(c5ccccc5)C(=O)[C@H]4C[C@H](OC(=O)Nc4cccs4)[C@@]3(O)C2)cc1	2	-5	3	-13	8	1
Cc1ccc(C(=O)OCC(=O)Nc2ccc3c(c2)OCO3)o1	-6	20*	-7	-1	9	1
Cc1ccc(O)c(NC(=O)c2cc(-c3ccccc3Cl)on2)c1	-8	-9	28*	4	-6	0
CSC1=NSC2=NC(=O)/C(=C\c3coc4ccccc4c3=O)C(=N)N12	27*	-13	26	27*	-17	25
COc1cc(NC(=O)COC(=O)c2ccccc2F)cc(OC)c1	-2	4	1	29*	3	1
CC(C)CNS(=O)(=O)c1ccc(CCC(=O)NC2CCCCC2)cc1	7	20*	-14	-8	1	2
CC(C)CCN1C(=O)c2ccccc2C1c1nnnn1-c1ccc2c(c1)OCCO2 (stereo not given)	0	3	4	-13	1	3
CC(C)CC1C(=O)N(Cc2cn(Cc3ccco3)nn2)CCS(=O)(=O)N1Cc1ccc(-c2cccc(N(C)C)c2)cc1 (stereo not given)	0	3	5	-2	-3	2
CN(C)c1ccc(/C=C/C(=O)c2cccc(Br)c2)cc1	78*	-24	57*	63*	-18	349*
CCOc1ccc(NS(=O)(=O)c2cccs2)cc1S(=O)(=O)N1CCCC1	2	-1	0	6	3	2
C=CCN1C(=O)/C(=C/C=C2/N(CC)c3ccc(S(=O)(=O)N(C)C)cc3N2CC)SC1=S	24*	-7	-7	0	-11	5
O=NN(CCCl)C(=O)NCC1=C[N+](=O)CC=C1	2	-1	-4	3	1	1
CN(C)c1ccc(CNC(=O)C2Cc3c(-c4cccc(C(N)=O)c4)ccnc3O2)cc1 (stereo not given)	2	3	0	1	1	2
C=CCn1c(=O)c(C(=O)Nc2ccccc2O)c(O)c2ccccc21	-10	-4	-2	4	-5	0
O=C(CCNC(=O)N1CC(=O)Nc2ccccc21)NCc1cccc(C(F)(F)F)c1	0	-3	5	2	-2	1
COc1cc(/C=C2\SC(=S)N(NC(=O)c3ccccc3O)C2=O)ccc1O	20	-12	21	20	-18	33*
O=C1NC(Cc2ccccc2)c2nc3ccc(F)cc3c(=O)n2-c2ncccc21 (stereo not given)	-2	0	9	-8	3	5
CNc1sc(C(=O)c2ccc(F)cc2)c(N)c1-c1nc2ccccc2s1	0	-5	19	32*	15	3
